We go through 9 compounds from ChEMBL document CHEMBL1926552, “Design and synthesis of simplified taxol analogs based on the T-Taxol bioactive conformation” (Bioorg Med Chem, 2011).

The species entered for data set [1] is Bos taurus. Briefly: Induction of bovine brain beta-tubulin polymerization at 60 uM using DAPI staining-based by fluorescence assay relative to control. The essentials:
(§1)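 Bovine brain tubulin was loaded with 5 mM GDP in PME buffer (100 mM Pipes, 1 mM MgSO4, 2 mM EGTA, pH 6.9), then gel-filtered into PMED (PME plus 0.1 mM GDP). Tubulin (8 µM, just below critical concentration) with 10 µM DAPI was equilibrated at 37 °C. Ligand (8 or 60 µM) in DMSO (10% v/v final) was added to start the reaction. Fluorescence (ex 360, em 450 nm) was read to steady state against a DMSO-only control.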

The species entered for data set [2] is Bos taurus. Briefly: Induction of bovine brain alpha-tubulin polymerization at 60 uM using DAPI staining-based by fluorescence assay relative to control. The essentials:
as §1

For data set [3], the species on record is Bos taurus. Nature of the data set: Induction of bovine brain beta-tubulin assembly assessed as prevention of temperature-induced microtubule disassembly at 60 uM at 4 degC by absorption spectrophotometric analysis relative to control. In outline: (§2)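 Bovine brain tubulin, 15 µM final, in PMEG buffer (100 mM Pipes, 1 mM MgSO4, 2 mM EGTA, 1 mM GTP, pH 6.9), equilibrated to 37 °C and baseline recorded. Ligand (15 or 60 µM) added, and assembly followed as light scattering at OD 350 nm. The sample was then cooled to 4 °C to follow disassembly. DMSO was 10% v/v final; the control had tubulin plus DMSO only.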

For data set [4], the species on record is Bos taurus. Nature of the data set: Induction of bovine brain beta-tubulin assembly assessed as increase in formed microtubule concentration at 60 uM at 37 degC by absorption spectrophotometric analysis relative to control. The essentials:
as §2

The species named for data set [5] is Bos taurus. Briefly: Induction of bovine brain alpha-tubulin assembly assessed as prevention of temperature-induced microtubule disassembly at 60 uM at 4 degC by absorption spectrophotometric analysis relative to control. The essentials: as §2
For data set [6], the species on record is Bos taurus. Nature of the data set: Induction of bovine brain alpha-tubulin assembly assessed as increase in formed microtubule concentration at 60 uM at 37 degC by absorption spectrophotometric analysis relative to control. The essentials: as §2
The subject of another data set is A2780. Briefly: Antiproliferative activity against human A2780 cells after 2 days by alamar blue assay. It counts as functional, cell-based. The note with it: A2780, 48 h.
Data set [7] in a line: Solubility of the compound in buffer containing 10% DMSO. It counts as physicochemical.
The species named for data set [8] is Bos taurus. Nature of the data set: Induction of bovine brain beta-tubulin assembly assessed as prevention of temperature-induced microtubule disassembly at 15 uM at 4 degC by absorption spectrophotometric analysis relative to control. In outline: as §2
Data set [9] is filed under the species Bos taurus. Nature of the data set: Induction of bovine brain beta-tubulin assembly assessed as increase in formed microtubule concentration at 15 uM at 37 degC by absorption spectrophotometric analysis relative to control. In outline: as §2
The species entered for data set [10] is Bos taurus. Briefly: Induction of bovine brain alpha-tubulin polymerization at 8 uM using DAPI staining-based by fluorescence assay relative to control. The essentials: as §1
The species named for data set [11] is Bos taurus. Briefly: Induction of bovine brain beta-tubulin polymerization at 8 uM using DAPI staining-based by fluorescence assay relative to control. The essentials:
as §1

The species entered for data set [12] is Bos taurus. Nature of the data set: Induction of bovine brain alpha-tubulin assembly assessed as prevention of temperature-induced microtubule disassembly at 15 uM at 4 degC by absorption spectrophotometric analysis relative to control. In outline:
as §2

The species named for data set [13] is Bos taurus. Nature of the data set: Induction of bovine brain alpha-tubulin assembly assessed as increase in formed microtubule concentration at 15 uM at 37 degC by absorption spectrophotometric analysis relative to control. In outline:
as §2

SMILES strings stand for the structures. pIC50: −log10 of the molar value. Converted amounts (≈) assume the structure as drawn. The source made the active and inactive calls. The calls are words filed in the database; no cut-off is given here.

For `C=CCOc1cccc2c1[C@H](OC(=O)c1ccccc1)[C@@H]1C[C@H](OC(=O)[C@H](O)[C@@H](NC(=O)c3ccccc3)c3ccccc3CC=C)CN1C2`, the result in the data set listed under Bos taurus [1] and in the data set listed under Bos taurus [2] was inactive. Also, the result in the data set filed under Bos taurus [3], in the data set filed under Bos taurus [4], in the data set filed under Bos taurus [5] and in the data set filed under Bos taurus [6] was Active. In the data set with A2780, this compound showed a negative logarithm of the IC50 (pIC50) of 5.33. Moreover, the solubility in data set [7] was 60 µM (≈ 40.4 µg/mL).
As for `O=C(N[C@H]1c2ccccc2C/C=C/COc2cccc3c2[C@@H](OC(=O)c2ccccc2)[C@@H]2C[C@@H](CN2C3)OC(=O)[C@@H]1O)c1ccccc1`, the result in the data set listed under Bos taurus [1] and in the data set filed under Bos taurus [2] was inactive. Further, the result in the data set filed under Bos taurus [3], in the data set filed under Bos taurus [4], in the data set listed under Bos taurus [5] and in the data set listed under Bos taurus [6] was Active. Further, in the data set with A2780, the pIC50 was 5.29. The compound also showed a solubility in data set [7] of 60 µM (≈ 38.7 µg/mL).
In the case of `O=C(N[C@H]1c2ccccc2OC/C=C/COc2cccc3c2[C@H](OC(=O)c2ccccc2)[C@@H]2C[C@@H](CN2C3)OC(=O)[C@@H]1O)c1ccccc1`, the result in the data set filed under Bos taurus [1] and in the data set listed under Bos taurus [2] was inactive. Besides, the outcome in the data set listed under Bos taurus [3], in the data set listed under Bos taurus [4], in the data set listed under Bos taurus [5] and in the data set listed under Bos taurus [6] was Active. This compound also showed a pIC50 with A2780 of 5.39. Moreover, the concentration in solution in [7] (solubility) came to 60 µM (≈ 39.6 µg/mL).
`C=CCCOc1ccccc1[C@H](NC(=O)c1ccccc1)[C@@H](O)C(=O)O[C@H]1C[C@H]2[C@@H](OC(=O)c3ccccc3)c3c(cccc3OCC=C)CN2C1`: the outcome in the data set filed under Bos taurus [1] and in the data set filed under Bos taurus [2] was inactive. The outcome in the data set listed under Bos taurus [3], in the data set listed under Bos taurus [4], in the data set listed under Bos taurus [5] and in the data set listed under Bos taurus [6] was Active. In the data set on A2780, this compound showed a pIC50 of 5.24. In data set [7], this compound yielded a solubility of 60 µM (≈ 42.2 µg/mL).
For the compound `C=CCOc1ccccc1[C@H](NC(=O)c1ccccc1)[C@@H](O)C(=O)O[C@H]1C[C@H]2[C@@H](OC(=O)c3ccccc3)c3c(cccc3OCC=C)CN2C1`, the outcome in the data set filed under Bos taurus [1] and in the data set filed under Bos taurus [2] was inactive. In addition, the result in the data set listed under Bos taurus [3], in the data set filed under Bos taurus [4], in the data set filed under Bos taurus [5] and in the data set listed under Bos taurus [6] was Active. Also, in the data set with A2780, the pIC50 is 5.08. The compound also had a solubility in [7] of 60 µM (≈ 41.3 µg/mL).
Take `C=CCOc1cccc2c1[C@@H](OC(=O)c1ccccc1)[C@@H]1C[C@H](OC(=O)[C@H](O)[C@@H](NC(=O)c3ccccc3)c3ccccc3CC=C)CN1C2`: the outcome in the data set filed under Bos taurus [1] and in the data set listed under Bos taurus [2] was inactive. The result in the data set filed under Bos taurus [3], in the data set filed under Bos taurus [4], in the data set listed under Bos taurus [5] and in the data set filed under Bos taurus [6] was Active. In the data set with A2780, this compound gave a pIC50 of 4.62. This compound also displayed a solubility in data set [7] of 60 µM (≈ 40.4 µg/mL).
Regarding `O=C(N[C@H]1c2ccccc2OCC/C=C/COc2cccc3c2[C@H](OC(=O)c2ccccc2)[C@@H]2C[C@@H](CN2C3)OC(=O)[C@@H]1O)c1ccccc1`, the outcome in the data set filed under Bos taurus [1] and in the data set listed under Bos taurus [2] was inactive. The outcome in the data set filed under Bos taurus [3], in the data set filed under Bos taurus [4], in the data set filed under Bos taurus [5] and in the data set filed under Bos taurus [6] was Active. In the data set with A2780, this compound showed a pIC50 of 5.35. For the same compound, in [7], the solubility was found to be 60 µM (≈ 40.5 µg/mL).
On to `CC(=O)O[C@H]1C(=O)[C@@]2(C)[C@H]([C@H](OC(=O)c3ccccc3)[C@]3(O)C[C@H](OC(=O)[C@H](O)[C@@H](NC(=O)c4ccccc4)c4ccccc4)C(C)=C1C3(C)C)[C@]1(OC(C)=O)CO[C@@H]1C[C@@H]2O`, for which the outcome in the data set filed under Bos taurus [8], in the data set listed under Bos taurus [9], in the data set listed under Bos taurus [12] and in the data set listed under Bos taurus [13] was Active. Moreover, the outcome in the data set listed under Bos taurus [10] and in the data set filed under Bos taurus [11] was inactive.
In the case of `O=C(N[C@H]1c2ccccc2C/C=C/COc2cccc3c2[C@H](OC(=O)c2ccccc2)[C@@H]2C[C@@H](CN2C3)OC(=O)[C@@H]1O)c1ccccc1`, the outcome in the data set listed under Bos taurus [1] and in the data set listed under Bos taurus [2] was inactive. Further, the result in the data set filed under Bos taurus [3], in the data set filed under Bos taurus [4], in the data set filed under Bos taurus [5] and in the data set filed under Bos taurus [6] was Active. In the data set with A2780, the pIC50 was 5.40. In addition, in [7], the concentration in solution (solubility) was 60 µM (≈ 38.7 µg/mL).
